# Compounds with a hit are over-represented: about 0.72% of the library has one in this group of screens.
# bIAP act: increases bovine intestinal alkaline phosphatase activity; purified bovine IAP, CDP-star luminescence, 30 min; hits give high values; fold of DMSO-control signal, blank-subtracted; activation factor at 20 µM; actives 0.17% (n = 200,000); AID 1016;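 active = activation factor of 2 or more at 20 µM, a signal rise over negative controls twice the positive control's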
# hIAP act: increases human intestinal alkaline phosphatase activity; P09923; purified human IAP, CDP-Star luminescence, 30 min; hits give high values; 1 = vehicle-only enzyme, 0 = enzyme-free background; activation factor at 10 µM; actives 0.16% (n = 330,000); AID 2524;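 active = activation factor of the enzyme at least 2-fold when tested at 20 µM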
# Target sequence (P09923 whole entry, looked up): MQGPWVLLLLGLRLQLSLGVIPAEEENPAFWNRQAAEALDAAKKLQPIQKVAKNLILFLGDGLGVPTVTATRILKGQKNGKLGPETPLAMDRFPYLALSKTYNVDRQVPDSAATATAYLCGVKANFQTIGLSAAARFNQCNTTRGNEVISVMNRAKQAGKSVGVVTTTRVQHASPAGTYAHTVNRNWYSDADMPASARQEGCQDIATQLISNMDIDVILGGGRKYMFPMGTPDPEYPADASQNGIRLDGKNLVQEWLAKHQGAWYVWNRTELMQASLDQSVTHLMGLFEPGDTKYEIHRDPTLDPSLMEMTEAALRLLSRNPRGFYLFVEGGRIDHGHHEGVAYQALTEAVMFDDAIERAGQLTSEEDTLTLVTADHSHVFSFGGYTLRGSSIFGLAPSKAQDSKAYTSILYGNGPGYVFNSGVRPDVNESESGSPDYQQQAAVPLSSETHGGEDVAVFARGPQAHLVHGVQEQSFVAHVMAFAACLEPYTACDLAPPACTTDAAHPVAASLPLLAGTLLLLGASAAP
# mIAP act: mouse IAP activation | muIAP, CDP-Star luminescence, 30 min; hits give high values; 1 = vehicle-only enzyme signal, 0 = enzyme-free wells | activation factor at 10 µM | actives 0.24% (n = 330,000) | AID 2805;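 active = activation factor of at least 2 at 20 µM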
#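 Assay system: mouse IAP enzyme / Compound: DMSO-dissolved test compounds / Timing: 30 min, room temperature / Measured by: luminescence from enzymatic CDP-Star hydrolysis / Control set: DMSO-only wells, enzyme-free buffer wells as negative control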
# mIAP block: blocks mouse intestinal alkaline phosphatase | purified mouse IAP, CDP-Star luminescence, 30 min | inhibition, % at 10 µM | actives 0.2% (n = 330,000) | AID 2806;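 active = inhibition of at least 40% at 10 µM in the primary screen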;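 note: plate controls were DMSO with enzyme for no effect and no enzyme wells for full effect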
# hIAP block: human IAP inhibition | inhibition, % at 10 µM | actives 0.12% (n = 330,000) | purified IAP, CDP-Star luminescence, 30 min | P09923 | AID 2544;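 active = inhibition reaching a set limit with compound at 10 µM in the primary screen, cut at about 35% in these data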;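 note: plate controls were DMSO wells with enzyme for no effect and no-enzyme buffer wells for full effect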
# bIAP inh: intestinal alkaline phosphatase (bovine) inhibition; purified bovine IAP, CDP-star luminescence, 30 min; inhibition, % at 20 µM; 190,000 tested, under 10 active;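 active = over 50% inhibition of intestinal alkaline phosphatase at 20 µM in the single-dose screen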
#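 Assay system: bovine IAP enzyme; medium: DEA buffer 100 mM, pH 9.8, with MgCl2 1.0 mM, ZnCl2 0.02 mM; doses: 20 µM single dose; incubation: enzyme reaction for 30 min at room temperature; detection: CDP-star luminescence signal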
# Numbers without * were called inactive; i = inactive; nt = not tested or not shown.
SMILES,bIAP act,hIAP act,mIAP act,mIAP block,hIAP block,bIAP inh
Cc1cccc(NC(=S)NCCC(c2ccccc2)c2ccccc2)c1,0.9,1,7.6*,i,-1,10
CS(=O)(=O)c1ccc(-c2sc3cc4c(cc3c2C(=O)NN2CCOCC2)OCO4)cc1,nt,0.92,1.1,-13,8,nt
S=C(Nc1ccc(Cl)c(Cl)c1)NC1CCCCC1,0.9,0.99,3.2*,-220,0,11
COc1ccc(CN(CC2CCC(C(=O)O)CC2)C(=S)Nc2cccc(C)c2)cc1 (stereo not drawn),2.4*,0.93,0.97,2,7,-140
O=C(/C=C/c1cc(Br)ccc1O)c1ccco1,nt,0.91,0.97,3,9,nt
COc1ccc(N(CC(=O)Nc2ccc(Cc3ccncc3)cc2)S(=O)(=O)c2ccccc2)cc1,nt,1.2,2.4*,-135,-22,nt
O=C(CSCc1ccco1)c1ccc(Cl)s1,0.9,0.99,0.55,45*,1,13
COc1cccc(NC(=O)Nc2cc(C(=O)O)ccc2C)c1,0.9,0.96,1,-2,4,9
CC1=CC(C)(C)N2C(=O)C3(N=C(N)NC(Nc4ccccc4)=N3)c3cc(C)cc1c32 (stereo not drawn),2.3*,0.98,2.2*,-121,2,-134
CSc1ccccc1NC(=O)Nc1ccc(F)c(Cl)c1,1,0.81,2.3*,-128,20,1
Cc1nn(Cc2cccc(Oc3ccccc3)c2)c(C)c1NC(=O)NC12CC3CC(CC(C3)C1)C2,1,0.96,6.8*,i,4,0
COc1ccc(/C=C/c2onc(C)c2S(=O)(=O)N2CCC(C(=O)N3CCCCCC3)CC2)cc1,nt,0.94,0.92,8,6,nt
CC(C)C1Cc2c(C#N)c(N)sc(=S)c2CO1 (stereo not drawn),0.6,1.1,0.6,40*,-10,37
Cn1c(CCN2CCCCC2)nc2cc(NC(=O)NC3CCCCC3)ccc21,1.8,1.1,1.1,-12,-10,-77
CC(O)CNc1nc2ccccc2n1-c1ncnc2sc3c(c12)CCC3 (stereo not drawn),2.1*,1.1,1.4,-44,-8,-105
Cc1ccc(NS(=O)(=O)c2ccc(C)c(NC(=S)NCCN3CCOCC3)c2)c(C)c1,nt,1.1,1,-3,-6,nt
CC(C)=CCc1c(O)cc2c(c1O)C(=O)CC(c1ccccc1)O2 (stereo not drawn),nt,0.86,0.93,7,14,nt
O=C(NC1CCN(C(=O)Nc2cccc(Cl)c2)CC1)C1CCCCC1,nt,1.2,1.1,-9,-17,nt
COC(=O)CN(c1cc([N+](=O)[O-])ccc1OC)S(C)(=O)=O,1.2,0.99,1.1,-8,1,-16
Cc1ccc(OCCCn2c(CO)nc3ccccc32)cc1,6.7*,1.2,0.97,3,-22,i
O=C1c2ccccc2S(=O)(=O)c2cc(N3CCC(C(=O)N4CCCCC4)CC3)ccc21,nt,0.81,1,-2,19,nt
O=C(Nc1ccc(Br)cc1)Nc1ccccc1F,0.9,1.1,2.2*,-117,-12,12
COc1cc(NC(=O)COC(C)=O)cc(OC)c1OC,1.1,0.99,0.92,8,1,-10
O=C(NCc1ccccc1C(F)(F)F)C1CCC(=O)N(CCCc2ccccc2)C1 (stereo not drawn),nt,1.3,1.1,-7,-29,nt
CC(/C=C/c1ccccc1)=N\Nc1nc2c(c(=O)[nH]c(=O)n2C)n1CCO,nt,0.88,0.91,9,12,nt
SMILES,bIAP act,hIAP act,mIAP act,mIAP block,hIAP block,bIAP inh
O=C(NCCc1ccc(C(F)(F)F)cc1)C1CC(=O)N(Cc2ccccc2)C1 (stereo not drawn),nt,0.97,0.94,6,3,nt
N#C/C(=C\c1ccccc1Cl)C(=O)NC(=O)Oc1ccccc1,0.9,0.89,1,0,11,9
CCCCSCCCNC(=O)Nc1ccc(CC)cc1,0.5,1.1,2.5*,-146,-7,49
CSc1nn2c(C(F)(F)F)cc(C(F)(F)F)nc2c1C(N)=O,nt,0.93,1,0,7,nt
CCC(=O)Nc1sc2c(c1C#N)CCC2,0.9,1,1,-1,-3,7
Cc1ccc(Nc2nc(/N=C/NO)n[nH]2)cc1C,1.2,2.5*,0.97,3,-149,-18
C[C@@H]1C=C[C@](Cc2ccccc2)(C(=O)NCCc2c[nH]c3ccccc23)N1C(=O)c1ccccc1,2.1*,0.93,1.3,-28,7,-111

# Bioassay records deposited in PubChem by Sanford-Burnham Center for Chemical Genomics.
